About 120 (0.04%) of roughly 300,000 compounds were called active. The sample as a whole holds a higher share of actives than the screen did. A number with no mark means an inactive call.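 Rule for the calls: active = more than half of replicate wells score below -50%, meaning over 50% inhibition versus plate controls; inconclusive = some replicates but at most half score below -50%; inactive = no replicate scores below -50%.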

Sequence of Glycogen synthase kinase-3 beta (Homo sapiens) (P49841 whole entry, looked up): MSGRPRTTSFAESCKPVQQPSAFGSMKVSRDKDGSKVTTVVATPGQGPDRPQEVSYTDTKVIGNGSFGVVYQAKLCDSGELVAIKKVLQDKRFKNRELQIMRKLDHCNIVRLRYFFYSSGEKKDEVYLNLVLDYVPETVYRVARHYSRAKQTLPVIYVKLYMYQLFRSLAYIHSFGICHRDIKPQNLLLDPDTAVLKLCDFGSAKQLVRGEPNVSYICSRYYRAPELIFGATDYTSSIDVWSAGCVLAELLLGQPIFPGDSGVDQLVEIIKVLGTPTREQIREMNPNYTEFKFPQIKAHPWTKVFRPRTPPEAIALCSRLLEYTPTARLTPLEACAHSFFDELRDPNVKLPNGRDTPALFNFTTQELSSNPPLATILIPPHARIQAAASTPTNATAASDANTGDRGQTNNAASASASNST

The test addresses Glycogen synthase kinase-3 beta (Homo sapiens) (UniProt P49841). Description: human GSK3beta kinase inhibitors, primary screen, biochemical, cell-free homogeneous, HTS (AID 2097).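 Note: 0% = median DMSO wells and -100% = median GW8510 positive control wells.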 The settings on record: GST-GSK3beta kinase, ADP-Glo luminescence, 60 min; at 10 µM; hits give low values. In outline: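 Test system – GST-tagged human GSK3beta kinase, cell-free · Incubation – 60 min enzyme reaction, room temperature · Signal – ADP-Glo luminescence · Also added – peptide substrate and ATP at 25 µM · Controls – DMSO neutral wells and GW8510 at 20 µM as positive · Buffer or medium – Tris/MgCl2 kinase buffer · Measure – Luminescence-derived activity versus plate DMSO and GW8510 wells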
On the technique in general: In ADP-Glo the light output rises with the ADP produced.
Regarding `O=C(/C=C/c1cccc([N+](=O)[O-])c1)NCCSCc1ccco1`, the activity score (negative = inhibition) was -1%.
For the compound `CCC(C(=O)OCC(=O)Nc1ccccc1-c1ccccc1)c1ccccc1` (stereo not given), the activity score (negative = inhibition) is 0.894%.
For `CCN(CC(=O)N1CCCC1)S(=O)(=O)c1ccc(F)cc1`, the activity score (negative = inhibition) was -0.618%.
With `O=C(CCN1C(=O)c2ccccc2C1=O)NNC(=O)c1ccc(Cl)cc1Cl`, the activity score (negative = inhibition) was 1.29%.
Turning to `COc1ccc(CCc2nc(-c3cccs3)no2)cc1`, the activity score (negative = inhibition) is 2.12%.
The result for `C/C(CC(=O)NCc1ccc(Cl)cc1)=N\NC(=O)COc1ccc(C)cc1Br` reads -2.78%; that for `CN1CCN(S(=O)(=O)c2ccc(Nc3ccc(F)cc3)nc2)CC1`, 2.53%; that for `NC(=O)C[n+]1cccc(C(N)=O)c1`, 2.13%.
As for `COc1ccc(C(=O)C2CCCN(C(=O)c3ccc(OC)o3)C2)c(C)c1` (stereo not given), the figure is 0.0837%; as for `CN1CCN(/N=C/c2ccc(-c3ccc([N+](=O)[O-])cc3)o2)CC1`, -0.646%; as for `Cc1ccc(C(=O)NC2CCN(C(=O)Nc3ccccc3Cl)CC2)cc1`, 2.37%.
Regarding `Cc1ccc(C(=O)Nc2nc3ccc(Cl)cc3s2)o1`, the activity score (negative = inhibition) is -1.18%.
In the case of `CC(C)(C)NC(=O)CSC(=Nc1ccccc1F)NC#N`, the activity score (negative = inhibition) is 0.51%.
As for `COc1ccc([N+](=O)[O-])cc1NC(=O)COC(=O)/C=C/c1ccco1`, the activity score (negative = inhibition) is 1.89%.
As for `COc1cc(/C=N\Nc2ccc([N+](=O)[O-])cn2)ccc1OCC(=O)O`, the figure is -70.1% (active).
With `COc1ccc(NC(=O)C2CCC(CNS(=O)(=O)c3csc(C(N)=O)c3)CC2)cc1OC` (stereo not given), the activity score (negative = inhibition) was 2.83%.
For the compound `CCC(C)(C)NC(=O)C(c1cccc(OC)c1OC)N(CC(C)C)C(=O)CCC(=O)Nc1cc(C)on1` (stereo not given), the activity score (negative = inhibition) was -2.19%.
With `COc1ccccc1CNC(=O)C1CCN(S(=O)(=O)c2ccc3c(c2)OCCO3)CC1`, the activity score (negative = inhibition) was -1.16%.
As to `CC(CCc1ccccc1)NCC(O)c1cccc([N+](=O)[O-])c1` (stereo not given), the activity score (negative = inhibition) was 0.339%.
Consider `COC(C[C@H](O)CC(=O)[C@@H](C)OCc1ccccc1)OC`, for which the activity score (negative = inhibition) is -8.84%.
Take `COc1ccccc1-n1c(=S)[nH]c2c(sc(=S)n2-c2ccc(C)cc2C)c1=O`: the activity score (negative = inhibition) is -0.962%.
As to `COc1ccc(Cl)cc1NC(=O)CN(C)C(=O)CCCc1c[nH]c2ccccc12`, the activity score (negative = inhibition) is -0.853%.
As to `N/C(=N\OC(=O)CCCC(=O)O)c1ncc(C(F)(F)F)cc1Cl`, the activity score (negative = inhibition) is 1.16%.
Consider `O=C(C1CC1)N1N=C2CCCCC2C1(O)C(F)(F)F` (stereo not given), for which the activity score (negative = inhibition) was -1.66%.
The result for `CCS(=O)(=O)N1CCC(N2CCN(c3ccccc3)CC2)CC1` reads 1%; that for `CCOc1ccccc1C(=O)NC1CC2CCCC(C1)N2Cc1ccccc1` (stereo not given), 1.55%.
For the compound `Cc1nnc(C)c2c(C)n(N)c(C)c12`, the activity score (negative = inhibition) is 1.96%.
As for `CCc1noc(C)c1C(=O)N1CCCSC1=Nc1ccccc1OC`, the figure is 3.72%; as for `Cc1csc(NC(=O)CSc2nc(=O)cc(N)n2-c2ccc(F)cc2)n1`, 1.17%; as for `CN(C)S(=O)(=O)c1ccc(N2CCCC2)c(C(=O)Nc2ccc(Br)cc2F)c1`, 3.14%.
For `O=CN1CCN(C(=O)c2ccc3c(c2)OCO3)CC1`, the activity score (negative = inhibition) was 2.93%.
In the case of `COc1ccc(N(Cc2ccc(N(C)C)cc2)C(=O)c2ccc(S(C)(=O)=O)cc2)cc1`, the activity score (negative = inhibition) was 1.2%.
As to `CN1CCN(/N=C2/C(=O)Nc3ccc([N+](=O)[O-])cc32)CC1`, the activity score (negative = inhibition) is -63.8% (active).
For `CCO[C@@H]1OC(C(=O)NC2CC2)=C[C@H](C)[C@H]1CCCO`, the activity score (negative = inhibition) was 1.19%.
For the compound `C=CCOc1c2ccc(C(=O)N(CC)c3ccc(OC)cc3)cc2nn1C`, the activity score (negative = inhibition) is 0.746%.
On to `C=CCN1CCN(C(=O)CCCc2ccccc2)CC1`, for which the activity score (negative = inhibition) is 3.12%.
`CC(=O)N1CCN(S(=O)(=O)c2cccc(C(=O)NC3CCC(C)CC3)c2)CC1` (stereo not given): the activity score (negative = inhibition) is -4.6%.
The result for `CN1C2CCC1/C(=C\c1ccccc1Cl)C(=O)/C2=C\c1ccccc1Cl` reads 0.435%; that for `Nc1cccnc1Sc1ccccc1`, -4.02%.
For `Cc1cc(/C=N/Nc2ccc([N+](=O)[O-])cn2)c(C)n1-c1cccc(C(=O)O)c1`, the activity score (negative = inhibition) is -14.7%.
With `COc1ccc(C)cc1Nc1n[n+](-c2ccccc2)c(-c2cccc(Cl)c2Cl)s1`, the activity score (negative = inhibition) is 1.38%.
Consider `Cc1cc(C)c(-c2csc(NC(=O)CCCc3nc4ccccc4c(=O)[nH]3)n2)c(C)c1`, for which the activity score (negative = inhibition) was 2.17%.
For `CC(=O)Nc1cccc(C(=O)OCC(=O)c2ccc3c(c2)OCO3)c1`, the activity score (negative = inhibition) was 0.7%.
As to `CC(C)n1cnc2c(Nc3cccc(Cl)c3)nc(N(CCO)CCCO)nc21`, the activity score (negative = inhibition) was -11.5%.
Take `Nc1nonc1-n1nnc(C(=O)N/N=C/c2ccccc2O)c1CN1CCCC1`: the activity score (negative = inhibition) is -36.9%.

The record behind these values is PubChem BioAssay AID2097 (Broad Institute, 2009).
